Measured values pooled from the literature.
Protocols differ between the studies behind these lines.
Target: Epithelial discoidin domain-containing receptor 1 (DDR1, Homo sapiens, UniProt Q08345)

SMILES	effect on	method	tested at	remaining binding
O=c1nc(-c2ccccn2)sc2ccccc12	cell-free assay	competition with immobilised ligand	1 µM	85%
FC(F)(F)Oc1cccc(-c2cnc3ccc(-c4ccncc4)nn23)c1	cell-free assay	competition with immobilised ligand	5 µM	48%
Nc1ncc2c(n1)-c1c([nH]c3ccc(C#CC4CC4)cc13)CCCC2	binding	competition with immobilised ligand	1 µM	100%
N[C@@H]1CCN(c2nccc(-c3cnn4ncccc34)n2)C1	binding	–	1 µM	100%
O=C(O)c1cc(-c2ccc(C3CCNCC3)cc2)c2ccc(-c3ccc(C(F)(F)F)cc3)cc2c1	cell-free assay	competition with immobilised ligand	1 µM	100%
CNC(=O)[C@@H]1CC[C@@H](n2c(-c3ccc4cnccc4c3)nc3ccc(C(=O)NCc4cccc(C(N)=O)c4)cc32)C1	binding	competition with immobilised ligand	1 µM	100%
c1cnn2ncc(-c3ccnc(N4CCC45COC5)n3)c2c1	binding	–	1 µM	82%
O=C(Nc1c[nH]nc1C(=O)NC1CCNCC1)c1cc(F)cc(F)c1	binding	competition with immobilised ligand	1 µM	100%
C[C@@H]1CCN(c2nccc(-c3cnn4ncccc34)n2)C1	binding	–	1 µM	100%
Cc1cnc(Nc2ccc(C(=O)N3CCC(N4CCCC4)CC3)cc2)nc1-c1cc2ccccc2s1	binding	competition with immobilised ligand	1 µM	0.1%
CS(=O)(=O)N1CCCC(NC(=O)[C@H](CCC2CCCCC2)NC(=O)c2ccc(CNc3ncnc4c3nnn4-c3ccccc3)cc2)C1 (some centres unmarked)	cell-free assay	competition with immobilised ligand	0.1 µM	89%
CN(c1nccc(-c2cnn3ncccc23)n1)C1CC1	binding	–	1 µM	80%
CC(=O)c1c(NS(C)(=O)=O)c2cc(-c3ccc(Cl)cc3)c(-c3ccc(Cl)cc3Cl)nc2n(C)c1=O	cell-free assay	competition with immobilised ligand	1 µM	100%
F[C@@H]1CCN(c2nccc(-c3cnn4ncccc34)n2)C1	binding	–	1 µM	83%
CC(=O)Nc1c(C(C)=O)c(=O)n(C)c2nc(-c3ccc(Cl)cc3Cl)c(-c3ccc(Cl)cc3)cc12	cell-free assay	competition with immobilised ligand	1 µM	100%
CN(C)c1nccc(-c2cnn3ncccc23)n1	binding	–	1 µM	100%
O=C(NCCCN1CCOCC1)c1ccc(Nc2nccc(-c3cc4ccccc4s3)n2)cc1	binding	competition with immobilised ligand	1 µM	20%
Cc1cc(NC(=O)c2cccc(S(F)(F)(F)(F)F)c2)cc(-n2ccn3nc(-c4cccnc4)cc23)c1	cell-free assay	competition with immobilised ligand	1 µM	0%
O=C(c1ccc(Nc2ncc(Cl)c(-c3ccc(Cl)s3)n2)cc1)N1CCC(N2CCCC2)CC1	binding	competition with immobilised ligand	1 µM	12%
COc1ncc2cc3ccccc3nc2c1C#N	cell-free assay	competition with immobilised ligand	5 µM	85%
